From ChEMBL document CHEMBL1806443, “Novel imidazo[4,5-b]pyridine and triaza-benzo[c]fluorene derivatives: synthesis, antiproliferative activity and DNA binding studies” (Eur J Med Chem, 2011) come the findings set out here.

The source made the active and inactive calls. No cut-off for these calls is given here.

The subject of data set [1] is WI-38. The data set is described as follows: Antiproliferative activity against human WI38 cells after 72 hrs by MTT assay. It is filed as cell-based. The note with it: Homo sapiens, WI-38, 72 h. The method, boiled down:
(§1)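 Monolayer cells in DMEM with 10% FBS, 2 mM L-glutamine, penicillin and streptomycin at 37 °C, 5% CO2. Seeded at 3000-6000 cells/well by doubling time on day 0. Five 10-fold dilutions (0.01–100 µM) were added and incubated 72 h. MTT read-out, converted to percentage growth. IC50 by linear regression between bracketing concentrations. Quadruplicate points, three independent experiments, ANOVA/Tukey p<0.05.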

For data set [2], the system named is MIA PaCa-2. The data set is described as follows: Antiproliferative activity against human MIAPaCa2 cells after 72 hrs by MTT assay. The note with it: Homo sapiens, MIA PaCa-2, 72 h. It is filed as functional, cell-based. The method, boiled down: as §1
In data set [3] the test system is SW-620. The experiment in a line: Antiproliferative activity against human SW620 cells after 72 hrs by MTT assay. It is filed as functional, cell-based. The note with it: Homo sapiens, SW-620, 72 h. The gist of the method:
as §1

Data set [4] has as its system HEp-2. The experiment in a line: Antiproliferative activity against human Hep2 cells after 72 hrs by MTT assay. It is filed as functional, cell-based. The note with it: Homo sapiens, HEp-2, 72 h. The gist of the method:
as §1

The test system of data set [5] is SK-BR-3. The data set is described as follows: Antiproliferative activity against human SKBR3 cells after 72 hrs by MTT assay. To be noted: Homo sapiens, SK-BR-3, 72 h. It is filed as functional, cell-based. The gist of the method:
as §1

Data set [6] deals with MCF7. The data set is described as follows: Antiproliferative activity against human MCF7 cells after 72 hrs by MTT assay. It is filed as functional, cell-based. To be noted: Homo sapiens, MCF7, 72 h. The method, boiled down: as §1
Data set [7] concerns HeLa. The data set is described as follows: Antiproliferative activity against human HeLa cells after 72 hrs by MTT assay. It is filed as functional, cell-based. To be noted: Homo sapiens, HeLa, 72 h. The method, boiled down:
as §1

For data set [8], the system named is WI-38. The experiment in a line: Cytostatic activity against human WI38 cells at 1 to 10 uM after 72 hrs by MTT assay. To be noted: wi-38, 72 h. It is filed as ADME, cell-based. The gist of the method: (§2)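 Monolayers in DMEM with 10% FBS, 2 mM L-glutamine, penicillin and streptomycin (37 °C, 5% CO2) were seeded at 3000–6000 cells/well on day 0. Five 10-fold dilutions (0.01–100 µM) were added, followed by 72-h incubation and MTT read-out. Absorbances were converted to percentage growth by the NIH formulae. Each point was run in quadruplicate in three experiments; ANOVA with Tukey test.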

Data set [9] concerns SW-620. The data set is described as follows: Cytostatic activity against human SW620 cells at 1 to 10 uM after 72 hrs by MTT assay. It is filed as functional, cell-based. The gist of the method: as §2
The subject of data set [10] is MIA PaCa-2. The experiment in a line: Cytostatic activity against human MIAPaCa2 cells at 1 to 10 uM after 72 hrs by MTT assay. It is filed as functional, cell-based. The method, boiled down: as §2
The test system of data set [11] is SK-BR-3. The experiment in a line: Cytostatic activity against human SKBR3 cells at 1 to 10 uM after 72 hrs by MTT assay. It is filed as functional, cell-based. The method, boiled down:
as §2

In data set [12] the test system is HEp-2. The data set is described as follows: Cytostatic activity against human Hep2 cells at 1 to 10 uM after 72 hrs by MTT assay. It is filed as functional, cell-based. The gist of the method:
as §2

In data set [13] the test system is MCF7. The experiment in a line: Cytostatic activity against human MCF7 cells at 1 to 10 uM after 72 hrs by MTT assay. It is filed as functional, cell-based. The method, boiled down: as §2
The subject of data set [14] is HeLa. The data set is described as follows: Cytostatic activity against human HeLa cells at 1 to 10 uM after 72 hrs by MTT assay. It is filed as functional, cell-based. The method, boiled down:
as §2

Data set [15] relates to WI-38. The data set is described as follows: Antiproliferative activity against human WI38 cells at 0.1 to 10 uM after 72 hrs by MTT assay. It is filed as cell-based. To be noted: wi-38, 72 h. The gist of the method:
as §1

The subject of data set [16] is MIA PaCa-2. The experiment in a line: Antiproliferative activity against human MIAPaCa2 cells at 0.1 to 10 uM after 72 hrs by MTT assay. It is filed as functional, cell-based. The method, boiled down: as §1
Data set [17] has as its system SK-BR-3. The experiment in a line: Antiproliferative activity against human SKBR3 cells at 0.1 to 10 uM after 72 hrs by MTT assay. It is filed as functional, cell-based. The method, boiled down: as §1
In data set [18] the test system is SW-620. The experiment in a line: Antiproliferative activity against human SW620 cells at 0.1 to 10 uM after 72 hrs by MTT assay. It is filed as functional, cell-based. The gist of the method:
as §1

Data set [19] concerns HEp-2. The experiment in a line: Antiproliferative activity against human Hep2 cells at 0.1 to 10 uM after 72 hrs by MTT assay. It is filed as functional, cell-based. The method, boiled down: as §1
Data set [20] concerns MCF7. The experiment in a line: Antiproliferative activity against human MCF7 cells at 0.1 to 10 uM after 72 hrs by MTT assay. It is filed as functional, cell-based. The gist of the method:
as §1

Data set [21] has as its system HeLa. The experiment in a line: Antiproliferative activity against human HeLa cells at 0.1 to 10 uM after 72 hrs by MTT assay. It is filed as functional, cell-based. The method, boiled down:
as §1

With `Clc1cccnc1/C=C/c1nc2ncccc2[nH]1`, the IC50 in the data set on WI-38 [1] is over 100 µM; in the data set with MIA PaCa-2 [2], over 100 µM; in the data set with SW-620 [3], over 100 µM; in the data set with HEp-2 [4] it was over 100 µM; with SK-BR-3 [5], 53.1 µM; in the data set with MCF7 [6], over 100 µM. For the same compound, the IC50 in the data set on HeLa [7] is over 100 µM.
As for `O=[N+]([O-])c1ccc(Cl)c(/C=C/c2nc3ncc(Br)cc3[nH]2)c1`, the half-inhibitory concentration (IC50) with WI-38 [1] came out at 6.48 µM; in the data set on MIA PaCa-2 [2] it was 30.6 µM; in the data set on SW-620 [3], 7.99 µM; in the data set with HEp-2 [4] it was 0.91 µM; with SK-BR-3 [5], 59.9 µM; in the data set on MCF7 [6] it was 8.81 µM. In the data set on HeLa [7], this compound showed an IC50 of 3.68 µM. Moreover, the Activity result in the data set on WI-38 [8] is given as “Toxic”. For the same compound, the outcome in the data set on SW-620 [9], with MIA PaCa-2 [10], with SK-BR-3 [11], with HEp-2 [12], in the data set with MCF7 [13] and in the data set on HeLa [14] was Active.
`O=c1[nH]cc(F)c(=O)[nH]1` [FLUOROURACIL]: the IC50 with WI-38 [1] is 18.5 µM; in the data set on MIA PaCa-2 [2] it was 11.5 µM; with SW-620 [3], 3.38 µM; in the data set with HEp-2 [4], over 100 µM; in the data set with SK-BR-3 [5] it was 38.2 µM; in the data set on MCF7 [6], 42 µM. For the same compound, the IC50 in the data set with HeLa [7] worked out at 10.3 µM.
On to `c1ccc2c(c1)ccc1nc3ncccc3n12` [7,8,11b-triazabenzo[c]fluorene], for which the concentration for half-maximal inhibition (IC50) in the data set on WI-38 [1] amounted to 47.4 µM; in the data set with MIA PaCa-2 [2], 80.5 µM; with SW-620 [3], 78.3 µM; in the data set with HEp-2 [4] it was 52.3 µM; with SK-BR-3 [5], 83.5 µM; with MCF7 [6], 75.5 µM. In addition, inhibition in the data set on HeLa [7] was half-maximal at 14.3 µM (IC50).
On to `Nc1ccc2c(ccc3nc4ncc(Br)cc4n32)c1` [listing 1 of 2 here], for which the half-maximal inhibitory concentration (IC50) in the data set with WI-38 [1] came out at 85.4 µM; in the data set with MIA PaCa-2 [2], 33 µM; in the data set with SW-620 [3], 38.6 µM; in the data set on HEp-2 [4], 14.1 µM; in the data set with SK-BR-3 [5], 7.76 µM; with MCF7 [6] it was 61.7 µM. In the data set with HeLa [7], this compound came in with an IC50 of 30.9 µM. In addition, the Activity result in the data set with WI-38 [8] is given as “Toxic”.
With `Brc1cnc2nc3ccc4ccc(C5=NCCN5)cc4n3c2c1.Cl`, the IC50 in the data set on WI-38 [1] is 3.71 µM; in the data set on MIA PaCa-2 [2], 4.74 µM; in the data set on SW-620 [3], 3.67 µM; in the data set on HEp-2 [4] it was 4.01 µM; in the data set with SK-BR-3 [5], 5.52 µM; in the data set on MCF7 [6], 8.43 µM. In addition, the IC50 in the data set on HeLa [7] came to 1.1 µM. In addition, the Activity result with WI-38 [15] and with WI-38 [8] was “Toxic” each time. The result in the data set with MIA PaCa-2 [16], in the data set with SK-BR-3 [17], in the data set on SW-620 [18], in the data set with HEp-2 [19], in the data set on MCF7 [20] and in the data set on HeLa [21] was Active. Further, the result in the data set on SW-620 [9], in the data set with MIA PaCa-2 [10], in the data set with SK-BR-3 [11], in the data set with HEp-2 [12], in the data set with MCF7 [13] and in the data set on HeLa [14] was Active.
Consider `c1cnc2ccc3nc4ncccc4n3c2c1`, for which the IC50 in the data set on WI-38 [1], in the data set on MIA PaCa-2 [2], in the data set on SW-620 [3], in the data set on HEp-2 [4], with SK-BR-3 [5] and in the data set on MCF7 [6] was over 100 µM throughout. The compound also came in with an IC50 in the data set on HeLa [7] of over 100 µM.
In the case of `Nc1ccc2c(ccc3nc4ncc(Br)cc4n32)c1` [listing 2 of 2 here], the outcome in the data set on SW-620 [9], with MIA PaCa-2 [10], in the data set with SK-BR-3 [11], with HEp-2 [12], with MCF7 [13] and with HeLa [14] was Active.
With `O=[N+]([O-])c1ccc2c(ccc3nc4ncc(Br)cc4n32)c1`, the 50% inhibitory concentration (IC50) with WI-38 [1] is over 100 µM; in the data set on MIA PaCa-2 [2] it was 63.5 µM; in the data set on SW-620 [3] it was 61.2 µM; in the data set with HEp-2 [4], 31.1 µM; in the data set on SK-BR-3 [5], 8.11 µM; in the data set with MCF7 [6], over 100 µM. In addition, in the data set on HeLa [7], the half-inhibitory concentration (IC50) is 13.4 µM.
As to `O=[N+]([O-])c1ccc2c(ccc3nc4ncccc4n32)c1`, the IC50 with WI-38 [1] is 75.7 µM; in the data set on MIA PaCa-2 [2] it was over 100 µM; with SW-620 [3], over 100 µM; in the data set on HEp-2 [4], over 100 µM; with SK-BR-3 [5] it was 42.7 µM; in the data set with MCF7 [6], over 100 µM. Also, the IC50 in the data set on HeLa [7] was 52.8 µM.
